CHOP inhibitor: CHOP inhibition in unfolded protein response | CHO-K1 CHOP-promoter luciferase, tunicamycin-induced, 15-18 h | inhibition, % at 10 µM | 3.8% of 220,000 active;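 active = compounds that reduced the stress-induced luciferase reporter signal by more than about 70% of percent inhibition, limit read from the data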;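 also: 0% = tunicamycin plus vehicle and 100% = wells without tunicamycin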
CHOP UPR activ: activators of apoptotic arm of unfolded protein response (CHOP); CHO-CHOP luciferase reporter, UPR activation, luminescence; percent of tunicamycin response over DMSO baseline; activation, % at 10 µM; 0.34% of 330,000 active; AID 449763;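 active = at 10 µM dose, activation of 40% or more, normalized to positive control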;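 also: 100% = tunicamycin at 10 µg/mL and 0% = DMSO alone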
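System: CHO CHOP reporter cells. Amount: 500 cells per well. Buffer or medium: F12 medium, 10% FBS. Compound dosing: one dose, 10 µM in 0.5% DMSO. Incubation: 6 h compound exposure at 37 °C after overnight seeding. Technique: Steady-Glo luciferase luminescence. Benchmarks: tunicamycin and DMSO controls.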
FXN GAA850 act: frataxin GAA850 promoter activation | activation, % at 6 µM | 0.56% of 360,000 active | AID 540364 | HEK293 lucGAA850 FXN promoter luciferase reporter, 24 h; percent of 10 µM SAHA response;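 active = activation above the average of all compounds screened plus 3 SD, cutoff fixed separately per campaign, cut at about 7.5% in these data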;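 also: 0% = DMSO wells and 100% = 10 µM SAHA wells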
UPR XBP1 act: adaptive UPR (XBP1) activation. 0.33% of 330,000 active. CHO-XBP1 luciferase reporter, IRE1-XBP1 UPR activation, luminescence; percent of tunicamycin response, DMSO as zero. activation, % at 20 µM. AID 463104;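 active = versus positive control, 20 µM dose yields 30% or more activation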;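 also: 100% = tunicamycin at 10 µg/mL and 0% = DMSO only wells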
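Material: CHO cell line with stable XBP1 luciferase reporter; schedule: 16-18 h cell attachment at 37 °C, then 6 h compound exposure; signal: glow luminescence from Steady-Glo reagent; medium: serum-containing F12 medium, 10% FBS; benchmarks: tunicamycin 10 µg/mL and vehicle-only wells; read-out: percent activation relative to tunicamycin reference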
GAA30 counter: GAA30 FXN promoter activation counter-screen | activation, % at 6 µM | shares compounds with FXN GAA850 act | HEK293 lucGAA30 FXN promoter luciferase, 24 h; DMSO = 0%, 5 µM ipriflavone = 100% | 66% of 1,900 active;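 active = mean activation above the mean of solvent-only control wells plus 3 SD, cut at about 22% in these data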;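 also: counterscreen of GAA850 promoter hits where activity marks nonselective or luminescence artifacts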
FXN GAA850 conf: confirmation of GAA850 frataxin (FXN) promoter activators; shares compounds with FXN GAA850 act; HEK293 lucGAA850 FXN promoter luciferase reporter, 24 h; 100% = activation by SAHA; activation, % at 6 µM; 86% of 1,900 active;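 active = mean activation above a set limit taken from the primary screen, cut at about 8% in these data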;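 also: 0% = DMSO wells and 100% = 10 µM SAHA wells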
* marks the source's active call; other numbers are inactive results; . = not tested or not shown. Only a selection was taken, and hits are over-represented in it overall.

SMILES | CHOP inhibitor | CHOP UPR activ | FXN GAA850 act | UPR XBP1 act | GAA30 counter | FXN GAA850 conf
O=C(NCc1ccccc1)c1cccc(COc2ccc3c(c2)CCC3)c1 | 56 | -4 | 4 | -4 | . | .
Cc1cccc(C)c1Nc1nnc(SCc2nc3ccccc3s2)s1 | 18 | 9 | 8.6* | -2 | 121* | 43*
C[C@H]1CN([C@@H](C)CO)C(=O)c2cc(-c3cccc(C#N)c3)cnc2O[C@H]1CN(C)C(=O)c1ccccn1 | . | . | -2 | . | . | .
COc1ccc(S(=O)(=O)NC(=O)C2(C)CCN2C(=O)COc2ccc(Cl)cc2)cc1OC (configuration not stated) | . | . | -2 | . | . | .
CCOc1ccc2c(c1)c1nc3ccccc3nc1n2C | . | . | 7.7* | . | 74* | 21*
Cc1cccc(NC(=O)CSc2nnc(CCC(=O)Nc3ccc(C)c(Cl)c3)n2C)c1 | 37 | -3 | 1 | -2 | . | .
COc1cc2sc(-c3ccc(S(C)(=O)=O)cc3)c(C(=O)NCc3ccc(C)o3)c2cc1OC | . | -1 | 0 | -3 | . | .
COc1ccc2c(c1)CCO[C@]21O[C@H](CCO)C[C@H](O)[C@H]1O | . | . | 2 | . | . | .
Nc1c(C(=O)c2ccc(Br)cc2)oc2ccccc12 | 3 | 4 | 7.7* | -4 | 93* | 34*
CC(C)c1nc(NCc2ccccc2)c(C#N)c2c1CCCC2 | -4 | 2 | 1 | 4 | . | .
O=C(CN1C(=O)/C(=C\c2cccc(F)c2)Oc2ccccc21)N1CCN(c2ccccn2)CC1 | 18 | 1 | -2 | 0 | . | .
CC1(C(=O)NS(=O)(=O)c2ccccc2C(F)(F)F)CCN1C(=O)CCC1CCCC1 (configuration not stated) | . | . | -2 | . | . | .
CC1=CC(C)(C)Nc2ccc(OC(=O)c3cccnc3)cc21 | -359 | 27 | 7 | -2 | . | .
Cc1ccc(/C=C/C(=O)N2CCCC(C)C2)cc1 (configuration not stated) | 32 | 1 | 2 | -3 | . | .
Cc1cccc(/C=N\Nc2cn[nH]c(=O)c2Cl)c1 | -1 | 3 | 22* | 4 | 66* | 24*
CC1(C(=O)NCCC#N)CCN1C(=O)C1(c2ccccc2)CCCC1 (configuration not stated) | . | . | 0 | . | . | .
CCOC(=O)C1=C(COC(=O)/C=C/c2ccccc2Cl)NC(=O)NC1C (configuration not stated) | . | 4 | 8.0* | 0 | 49* | 19*
Oc1sc(C=Nc2ccccc2)c2ccccc12 | 51 | 3 | 8.2* | 8 | 125* | 42*
CC[C@]12c3[nH]c4ccc(OC)cc4c3CCN1C(=O)C(CC(=O)NCC13CC4CC(CC(C4)C1)C3)C[C@@H]2C(=O)N1CCN(C(=O)C2CC2)CC1 (some centres not stated) | . | 8 | 15* | 2 | 23* | 15*
O=C1[C@H]2[C@@H](c3ccc(Cl)cc3)N3C(=O)N(c4cccc(Cl)c4)C(=O)[C@@]3(Cc3ccccc3)[C@H]2C(=O)N1C1CCCCC1 | . | 2 | 8.2* | -1 | -10 | 0
COc1ccccc1N=Nc1c(O)[nH]c2ccc(Br)cc12 | . | 1 | 2 | -6 | . | .
NC(CCc1ccccc1)c1csc(NC(=O)Nc2ccccc2Oc2ccccc2)n1 (configuration not stated) | . | . | 11* | . | 9 | 16*
Cc1nc(NC(=O)c2ccc(Br)s2)sc1C(=O)N(C)C | -25 | 2 | 8.4* | 3 | 115* | 33*
Oc1ccccc1N=N/C(=N/Nc1ccccc1O)c1ccccc1 | . | 0 | 0 | -2 | . | .
Nc1ccccc1C#CC(=O)c1ccccc1 | . | -5 | 14* | -8 | -8 | 0
SMILES | CHOP inhibitor | CHOP UPR activ | FXN GAA850 act | UPR XBP1 act | GAA30 counter | FXN GAA850 conf
CC(=O)OC[C@@H]1CN(Cc2ccccc2)C[C@H](n2cnc3c(Nc4ccccc4)ncnc32)O1 | . | . | 2 | . | . | .
CC(=O)NC(c1ccc(F)c(F)c1)c1nc(-c2ccccc2C)cs1 (configuration not stated) | . | . | -1 | . | . | .
O=C(c1ccc(-c2cccc(Cl)c2Cl)o1)N1CCOCC1 | 15 | 6 | 8.8* | -1 | 108* | 39*
CC(C)Cc1cc(-c2ccco2)c(C#N)c(N)n1 | -1 | -2 | 8.2* | 2 | 15 | 18*
COC(=O)c1c(-c2ccc(F)cc2)csc1NC(=O)c1ccco1 | -30 | 7 | 9.6* | 4 | 91* | 38*
COc1cc(CNc2ccc3[nH]c(=O)[nH]c3c2)ccc1OCc1ccccc1F | . | 14 | 7.7* | 1 | 33* | 20*
Nc1c(C(=O)c2ccccc2)oc2ccc([N+](=O)[O-])cc12 | 49 | 5 | 8.3* | 4 | 99* | 35*
Clc1ccccc1-c1cnc2sc(NCc3ccc4c(c3)OCO4)nn12 | . | . | 1 | . | . | .
COc1ccccc1C(=O)Oc1ccccc1C(=O)Nc1ccccc1 | 31 | 3 | 3 | 1 | . | .
Cc1cnc(NC(=O)Nc2ccc(Cl)cc2)s1 | 12 | 8 | 8.2* | 0 | 74* | 46*
Nc1nc2sc3c(c2c(=O)s1)CCCC3 | -18 | 6 | 8.2* | 9 | 70* | 28*
CCOc1ccccc1C1NC(=O)c2ccccc2N1 (configuration not stated) | . | . | -1 | . | . | .
Cc1nc2ccc(-c3nc4ccccc4[nH]3)cc2[nH]1 | -33 | 0 | 7.8* | -3 | 129* | 38*
OC(c1ccc(-c2ccccc2)cc1)c1ncc(-c2ccccc2F)[nH]1 (configuration not stated) | . | . | 1 | . | . | .
Cc1ccc(Nc2cc(C)nc(NCc3ccccc3)n2)cc1 | 60 | 3 | 13* | 13 | 19 | 15*
Cc1nc2sccn2c(=O)c1S(=O)(=O)N1CCN(c2ccccc2F)CC1 | . | . | -1 | . | . | .
Cc1ccc(C(O)c2ncc(-c3ccc(Cl)cc3)[nH]2)cc1F (configuration not stated) | . | . | -3 | . | . | .
CC1(C(=O)NS(=O)(=O)c2ccc(Cl)cc2)CCN1C(=O)Cc1ccc(Cl)cc1Cl (configuration not stated) | . | . | 3 | . | . | .
O=C(Nc1ccc2c(c1)OCO2)c1ccc2sc([C@H]3C[C@H](O)[C@@H](CO)O3)nc2c1 | . | . | 4 | . | . | .
COc1ccc(C(=O)C(C)N(C(=O)c2ccc(Cl)cc2Cl)N2C(=O)C3C4C=CC(C4)C3C2=O)cc1 (configuration not stated) | 61 | -1 | 7.8* | 1 | 25* | 14*
